Converted amounts (≈) assume the structure as drawn. The source made the active and inactive calls. The calls are words filed in the database; no cut-off is given here. Bridge positions count the residues as written; N and C are the ends. Peptide text beside a SMILES is read from it. I, II: the chains in the order shown.
What was measured:
[1] = tested on: Enterococcus faecium; assay: Antimicrobial activity against vancomycin-resistant Enterococcus faecium CCARM 5028 after 18 hrs by broth dilution method; assay type: functional; settings: CCARM 5028, 18 h
Procedure, shortened: (§1)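 Broth dilution per CLSI. Bacteria were grown overnight to stationary phase in Mueller-Hinton broth and diluted in fresh MHB to 2 × 10^5 CFU/ml. Stocks at 640 μg/ml in 0.01% acetic acid were 2-fold serially diluted to 10 μg/ml, and 11 μl was added to 100 μl of bacteria. After 18 h at 37°C, MIC was the lowest concentration with no visible turbidity. Run in triplicate.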

[2] = tested on: Citrobacter freundii; assay: Antimicrobial activity against Citrobacter freundii KCTC 2359 after 18 hrs by broth dilution method; assay type: functional; settings: KCTC 2359, 18 h
Procedure, shortened: (§2)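 Broth microdilution following CLSI recommendations. Bacteria were grown overnight to stationary phase in Mueller-Hinton broth, then diluted in fresh MHB to 2 × 10^5 CFU/ml. Peptide or antibiotic stocks of 640 μg/ml in 0.01% acetic acid were serially 2-fold diluted to 10 μg/ml, and each was added to the bacterial suspension at 11 μl per 100 μl. Plates were incubated 18 h at 37°C. MIC was taken as the lowest concentration giving no visible turbidity, in triplicate.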

[3] = tested on: Pseudomonas aeruginosa; assay: Antimicrobial activity against multidrug-resistant Pseudomonas aeruginosa CCARM 2161 after 18 hrs by broth dilution method; assay type: functional; settings: CCARM 2161, 18 h; procedure, shortened: as §1
[4] = tested on: Escherichia coli; assay: Antimicrobial activity against Escherichia coli KCTC 1039 after 18 hrs by broth dilution method; assay type: functional; settings: KCTC 1039, 18 h; procedure, shortened: as §2
[5] = tested on: Bacillus subtilis; assay: Antimicrobial activity against Bacillus subtilis KCTC 2213 after 18 hrs by broth dilution method; assay type: functional; settings: KCTC 2213, 18 h; procedure, shortened: as §2
[6] = tested on: Staphylococcus aureus; assay: Antimicrobial activity against methicillin-resistant Staphylococcus aureus CCARM 3696 by radial diffusion assay incubated with trypsin; assay type: functional, organism-based
[7] = tested on: Listeria monocytogenes; assay: Antimicrobial activity against Listeria monocytogenes KCTC 19111 after 18 hrs by broth dilution method; assay type: functional; settings: KCTC 19111, 18 h; procedure, shortened: as §2
[8] = tested on: Staphylococcus aureus; assay: Antimicrobial activity against methicillin-resistant Staphylococcus aureus CCARM 3696 by colony count assay incubated with trypsin for 20 mins; assay type: functional, organism-based
Procedure, shortened: (§3)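 Peptide (20 μg) was incubated at 37°C with 50 nM trypsin in 100 μl of 10 mM sodium phosphate, then heated 10 min at 80°C and cooled. MRSA (100 μl, 2 × 10^7 CFU/ml) was added for 5 min. Aliquots were plated on TSA (1.5% agarose, 3% TSB in NaP) and counted after overnight growth at 37°C. Read-out was CFU/ml; repeated three times on different days.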

[9] = tested on: Salmonella enterica; assay: Antimicrobial activity against Salmonella enterica KCTC 2930 after 18 hrs by broth dilution method; assay type: functional; settings: KCTC 2930, 18 h; procedure, shortened: as §2
[10] = tested on: Staphylococcus aureus; assay: Antimicrobial activity against methicillin-resistant Staphylococcus aureus CCARM 3696 after 18 hrs by broth dilution method; assay type: functional; settings: CCARM 3696, 18 h; procedure, shortened: as §1
[11] = tested on: Staphylococcus aureus; assay: Antimicrobial activity against methicillin-resistant Staphylococcus aureus CCARM 3696 by colony count assay incubated with trypsin for 10 mins; assay type: functional, organism-based; procedure, shortened: as §3
[12] = tested on: Staphylococcus aureus; assay: Antimicrobial activity against methicillin-resistant Staphylococcus aureus CCARM 3696 by radial diffusion assay incubated with chymotrypsin for 1 hr; assay type: functional, organism-based
[13] = tested on: Staphylococcus aureus; assay: Antimicrobial activity against methicillin-resistant Staphylococcus aureus CCARM 3696 by radial diffusion assay incubated with Staphylococcus aureus Culture supernatant for 1 hr; assay type: functional, organism-based
[14] = tested on: Staphylococcus aureus; assay: Antimicrobial activity against methicillin-resistant Staphylococcus aureus CCARM 3696 by colony count assay incubated with trypsin for 1 hr; assay type: functional, organism-based; procedure, shortened: as §3
[15] = tested on: Klebsiella oxytoca; assay: Antimicrobial activity against Klebsiella oxytoca KCTC 1686 after 18 hrs by broth dilution method; assay type: functional; settings: KCTC 1686, 18 h; procedure, shortened: as §2
[16] = tested on: Staphylococcus aureus; assay: Antimicrobial activity against methicillin-resistant Staphylococcus aureus CCARM 3696 by radial diffusion assay incubated with Pseudomonas aeruginosa Culture supernatant for 1 hr; assay type: functional, organism-based
[17] = tested on: Staphylococcus aureus; assay: Antimicrobial activity against methicillin-resistant Staphylococcus aureus CCARM 3696 by radial diffusion assay incubated with matrix metalloprotease 7 for 1 hr; assay type: functional, organism-based
[18] = tested on: Micrococcus luteus; assay: Antimicrobial activity against Micrococcus luteus KCTC 9341 after 18 hrs by broth dilution method; assay type: functional; settings: KCTC 9341, 18 h; procedure, shortened: as §2
[19] = tested on: Staphylococcus aureus; assay: Antimicrobial activity against methicillin-resistant Staphylococcus aureus CCARM 3696 by radial diffusion assay; assay type: functional, organism-based
Procedure, shortened: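 Radial diffusion. Washed mid-log MRSA (4 × 10^6 CFU) was mixed into 10 ml underlay of 1% agarose and 0.03% TSB in 9 mM NaP/1 mM sodium citrate, pH 7.4. Wells 3 mm wide received 5 μl of peptide at 200 μg/ml in 0.01% acetic acid. After 3 h at 37°C, a 1% agarose/6% TSB overlay was added and plates were incubated overnight. Clear zone diameter was read in units, 0.1 mm = 1 unit.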

[20] = tested on: Staphylococcus aureus; assay: Antimicrobial activity against methicillin-resistant Staphylococcus aureus CCARM 3696 by radial diffusion assay incubated with matrix metalloprotease 7 for 5 mins; assay type: functional, organism-based

Row | SMILES | MIC [1] [µg/mL] | MIC [2] [µg/mL] | MIC [3] [µg/mL] | MIC [4] [µg/mL] | MIC [5] [µg/mL] | Activity [6] | MIC [7] [µg/mL] | Activity [8] | MIC [9] [µg/mL] | MIC [10] [µg/mL] | Activity [11] | Activity [12] | Activity [13] | Activity [14] | MIC [15] [µg/mL] | Activity [16] | Activity [17] | MIC [18] [µg/mL] | Activity [19] | Activity [20]
1 | CC(C)C[C@H](NC(=O)CNC(=O)[C@H](Cc1cnc[nH]1)NC(=O)[C@H](Cc1cnc[nH]1)NC(=O)[C@H](CC(C)C)NC(=O)[C@H](CC(C)C)NC(=O)[C@H](C)NC(=O)[C@H](CCCCN)NC(=O)[C@H](CCCCN)NC(=O)[C@H](Cc1c[nH]c2ccccc12)NC(=O)[C@@H](N)CCCCN)C(=O)N[C@@H](CC(N)=O)C(=O)N[C@@H](CSSC[C@H](NC(=O)[C@H](CC(N)=O)NC(=O)[C@H](CC(C)C)NC(=O)CNC(=O)[C@H](Cc1cnc[nH]1)NC(=O)[C@H](Cc1cnc[nH]1)NC(=O)[C@H](CC(C)C)NC(=O)[C@H](CC(C)C)NC(=O)[C@H](C)NC(=O)[C@H](CCCCN)NC(=O)[C@H](CCCCN)NC(=O)[C@H](Cc1c[nH]c2ccccc12)NC(=O)[C@@H](N)CCCCN)C(=O)N[C@@H](C)C(=O)N[C@@H](CCCCN)C(=O)NCC(=O)N[C@H](C(=O)N[C@@H](CC(C)C)C(=O)N[C@@H](C)C(=O)O)C(C)C)C(=O)N[C@@H](C)C(=O)N[C@@H](CCCCN)C(=O)NCC(=O)N[C@H](C(=O)N[C@@H](CC(C)C)C(=O)N[C@@H](C)C(N)=O)C(C)C (I: H-KWKKALLHHGLNCAKGVLA-NH2 / II: H-KWKKALLHHGLNCAKGVLA-OH; disulfide I:13-II:13) | 2 (≈ 0.479 µM) | 4 (≈ 0.959 µM) | 4 (≈ 0.959 µM) | 2 (≈ 0.479 µM) | 2 (≈ 0.479 µM) | inactive | 2 (≈ 0.479 µM) | inactive | 2 (≈ 0.479 µM) | 4 (≈ 0.959 µM) | inactive | Active | inactive | Active | 2 (≈ 0.479 µM) | inactive | Active | 4 (≈ 0.959 µM) | – | –
2 | CC(C)C[C@H](NC(=O)CNC(=O)[C@H](Cc1cnc[nH]1)NC(=O)[C@H](Cc1cnc[nH]1)NC(=O)[C@H](CC(C)C)NC(=O)[C@H](CC(C)C)NC(=O)[C@H](C)NC(=O)[C@H](CCCCN)NC(=O)[C@H](CCCCN)NC(=O)[C@H](Cc1c[nH]c2ccccc12)NC(=O)[C@@H](N)CCCCN)C(=O)N[C@@H](CC(N)=O)C(=O)N[C@@H](CSSC[C@H](NC(=O)[C@H](CC(N)=O)NC(=O)[C@H](CC(C)C)NC(=O)CNC(=O)[C@H](Cc1cnc[nH]1)NC(=O)[C@H](Cc1cnc[nH]1)NC(=O)[C@@H](N)CC(C)C)C(=O)N[C@@H](C)C(=O)N[C@@H](CCCCN)C(=O)NCC(=O)N[C@H](C(=O)N[C@@H](CC(C)C)C(=O)N[C@@H](C)C(N)=O)C(C)C)C(=O)N[C@@H](C)C(=O)N[C@@H](CCCCN)C(=O)NCC(=O)N[C@H](C(=O)N[C@@H](CC(C)C)C(=O)N[C@@H](C)C(N)=O)C(C)C (I: H-KWKKALLHHGLNCAKGVLA-NH2 / II: H-LHHGLNCAKGVLA-NH2; disulfide I:13-II:7) | – | – | – | – | – | – | – | – | – | – | – | – | – | – | – | – | – | – | Active | –
3 | CC[C@H](C)[C@H](NC(=O)[C@H](CCCCN)NC(=O)[C@H](CCC(=O)O)NC(=O)[C@H](CCCCN)NC(=O)[C@H](CO)NC(=O)[C@H](CCCCN)NC(=O)[C@H](CCCNC(=N)N)NC(=O)[C@H](Cc1ccccc1)NC(=O)[C@H](Cc1ccccc1)NC(=O)[C@H](CC(=O)O)NC(=O)CNC(=O)[C@H](CC(C)C)NC(=O)[C@@H](N)CC(C)C)C(=O)NCC(=O)N[C@@H](CCCCN)C(=O)N[C@@H](CCC(=O)O)C(=O)N[C@@H](Cc1ccccc1)C(=O)N[C@@H](CCCCN)C(=O)N[C@@H](CCCNC(=N)N)C(=O)N[C@H](C(=O)N[C@H](C(=O)N[C@@H](CCC(N)=O)C(=O)N[C@@H](CCCNC(=N)N)C(=O)N[C@H](C(=O)N[C@@H](CCCCN)C(=O)N[C@@H](CC(=O)O)C(=O)N[C@@H](Cc1ccccc1)C(=O)N[C@@H](CC(C)C)C(=O)N[C@@H](CCCNC(=N)N)C(=O)N[C@@H](CC(N)=O)C(=O)N[C@@H](CC(C)C)C(=O)N[C@H](C(=O)N1CCC[C@H]1C(=O)N[C@@H](CCCNC(=N)N)C(=O)N[C@H](C(=O)N[C@@H](CCC(=O)O)C(=O)N[C@@H](CO)C(=O)O)[C@@H](C)O)C(C)C)[C@@H](C)CC)C(C)C)[C@@H](C)CC [CATHELICIDIN] | 32 (≈ 7.12 µM) | 64 (≈ 14.2 µM) | > 64 | 32 (≈ 7.12 µM) | 8 (≈ 1.78 µM) | – | 32 (≈ 7.12 µM) | inactive | > 64 | > 64 | inactive | – | inactive | Active | > 64 | inactive | – | > 64 | – | inactive

Reference: ChEMBL document CHEMBL1275595, “Antimicrobial activity of a halocidin-derived peptide resistant to attacks by proteases” (2010)
